Shown are actives, neighbours in structure and some others; about 1.8% of the full set was active somewhere.
iPSC survival up: hiPSC single-cell survival enhancement. 0.044% of 360,000 active. ATPlite luminescence; 100% = ROCK inhibitor wells, 0% = DMSO. survival enhancement, % at 20 µM; in the data active = survival enhancement above about 18%;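 also: cells exposed to compounds for 16 hours before the ATP read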
TbMetRS inhib: Trypanosoma brucei MetRS inhibition | purified T. brucei MetRS, ATP depletion, Kinase-Glo luminescence | 0.4% of 360,000 active | inhibition, % at 11.9 µM | AID 624268;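 active = inhibition above a per-plate cutoff of the control wells' mean inhibition plus 3 SD, cut at about 5.5% in these data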
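assay system = parasite MetRS enzyme | timing = 15 min preincubation, 2 h reaction, all 25 °C | evaluation = percent inhibition relative to median high and low control wells | medium = HEPES buffer containing pyrophosphatase, BSA, spermine, DTT | compound = single dose, 11.9 µM final nominal, 0.9% final DMSO | detection = Kinase-Glo luminescence, ATP depletion format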
MT1-MMP act inh: inhibitors of human MT1-MMP activation. P50281. HT1080 RFP-PRO-GFP cells, GFP/RFP ratio fluorescence, overnight; percent of plate control window, DMSO zero. GFP/RFP ratio change, % at 20 µM. 0.061% of 360,000 active;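 active = GFP/RFP ratio change of at least 30% with cell ATP level not reduced by more than half and red fluorescence within 50% of control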
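Assay system: RFP-PRO-GFP reporter HT1080 cells; read-out basis: GFP/RFP fluorescence ratio; benchmarks: DMSO wells and RFP-L50D-GFP cells; doses: 20 µM single dose, 1% DMSO; schedule: overnight cell settling, then overnight compound exposure, 37 °C, 5% CO2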
E coli Lon inh: inhibits E. coli Lon protease; P0A9M0; purified E. coli Lon protease, fluorescence polarization; inhibition, % at 7.94 µM; 0.42% of 360,000 active; in the data active = inhibition above about 13%, passing the limit was not always enough
PREPL inh: human PREPL enzyme inhibition; Q4J6C6; recombinant PREPL, fluorescence polarization activity-based probe; inhibition, % at 5.96 µM; 0.68% of 320,000 active; in the data active = inhibition above about 43%
SKN-1 block: C. elegans SKN-1 inhibition | 0.49% of 360,000 active | C. elegans VP596 Pgst-4::GFP/RFP ratio, acrylamide-induced, 24 h | inhibition, % at 21.8 µM;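 active = interference check ratio from 0.5 to 1.5 plus GFP to RFP signal ratio inhibition reaching or exceeding a fixed threshold, cut at about 30% in these data, passing the limit was not always enough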
eLon confirm: E. coli Lon inhibition confirmation. 31% of 1,400 active. inhibition, % at 7.94 µM. purified E. coli Lon, fluorescence polarization. shares compounds with E coli Lon inh; in the data active = inhibition above about 16%
A number is an active result; 0 = inactive; - = not tested or not shown; + = active, no number.

SMILES	iPSC survival up	TbMetRS inhib	MT1-MMP act inh	E coli Lon inh	PREPL inh	SKN-1 block	eLon confirm
c1c2c(cc3sc(N4CCOCC4)nc13)OCCO2	0	0	0	0	0	0	-
CCCCNc1c2c3c(cccc3n(C)c1=O)C(=O)c1ccccc1-2	0	0	0	188.0	0	0	101.2
CN(C)c1cccc(C(=O)NCc2ccccc2Cl)c1	0	0	0	68	0	0	0
CCOc1ccc(/C(O)=C2/C(=O)C(=O)N(c3ccccn3)C2c2ccc(C)cc2)c(C)c1 (centres undefined)	0	0	0	26	0	0	0
NS(=O)(=O)c1cccc(NC(=O)c2ccc(S(=O)(=O)N3CCCCCC3)cc2)c1	0	0	0	0	0	0	-
CC(=O)n1nc(-c2ccc(C)cc2)nc1NCc1ccc(F)cc1	0	0	0	18	-	0	0
CC1CCCN(C(=O)CSc2nc3ncccc3[nH]2)C1 (centres undefined)	0	0	0	17	0	0	0
CC(C)S(=O)(=O)c1csc(NC(=O)Nc2cccc([N+](=O)[O-])c2)c1Cl	0	0	0	22	0	0	0
CCC(CO)Nc1ccn2nc(-c3cccc(Cl)c3)cc2n1 (centres undefined)	0	0	0	0	-	0	-
O=C(COC(=O)c1ccccc1C(=O)N1CCN(c2ccccc2)CC1)Nc1ccc(F)cc1	0	0	0	22	0	0	0
CC1(C)CC2CC(C)(CN2S(=O)(=O)c2cccc(C(=O)OCC(N)=O)c2)C1 (centres undefined)	0	0	0	0	0	0	-
COc1ccc(NC(=O)C2(C)Cc3c(-c4cccc(NC(C)=O)c4)ccnc3O2)cn1 (centres undefined)	0	0	0	28	-	0	0
COC(=O)Cc1c(C)c2ccc(OC(=O)c3ccccc3)cc2oc1=O	0	0	0	33.4	0	0	27.8
O=C(COC(=O)c1ccccc1C(=O)N1CCN(c2ccccc2)CC1)Nc1ccccc1	0	0	0	0	0	0	-
COc1cccc(NC(=O)COC(=O)c2ccccc2C(=O)N2CCN(c3ccccc3)CC2)c1	0	0	0	16	0	0	0
CC(C)(CN1CCCC1)NS(=O)(=O)c1ccccc1	0	0	0	0	0	0	-
Cc1cc(Br)cn2c(Cc3ccsc3)c(C(C)(C)C)nc12	0	0	0	80	-	0	71
CN1c2ccccc2N(C)C1(C)c1ccccc1	0	0	0	38.3	0	0	0
CCc1ccc(-c2cn(C3CCCCC3)c(=S)[nH]2)cc1	0	0	0	0	0	0	-
Cc1ncc(C(O)c2ccc(N(C)C)cc2)n1Cc1ccccc1 (centres undefined)	0	0	0	0	-	0	-
NS(=O)(=O)c1cc(C(=O)NC2CCSc3ccccc32)ccc1Cl (centres undefined)	0	0	0	18	0	0	17
Cc1ccc(S(=O)(=O)N2[C@H](CC(=O)c3ccc(Cl)c(Cl)c3)OC[C@@H]2C)cc1	-	0	0	-	-	0	-
O=c1oc2c3c4c(cc2s1)CCCN4CCC3	0	0	0	46	0	0	45
CCc1ccc(OCC(=O)NC2CCCCC2)c(Br)c1	0	0	0	36	0	0	16
Cc1cc(S(=O)(=O)N2CCCC2)ccc1OCC(=O)N1CCCCC1	0	0	0	0	0	0	-
SMILES	iPSC survival up	TbMetRS inhib	MT1-MMP act inh	E coli Lon inh	PREPL inh	SKN-1 block	eLon confirm
c1cc(CNc2ccc3c(c2)OCO3)ccn1	0	0	0	26.9	0	36.9	33.9
CCOC(=O)C1CCN(CC(O)COC(CC)c2ccccc2)CC1 (centres undefined)	0	0	0	0	0	0	-
CC(=O)Nc1nc(SCCCc2ccccc2)n[nH]1	0	0	0	0	0	0	-
COc1cccc(NC(=O)N(C)C[C@H]2Oc3ncc(Br)cc3C(=O)N([C@H](C)CO)C[C@H]2C)c1	0	0	0	13	-	0	0
COc1ccc(-c2nc3c(C)cc(Br)cn3c2Cc2ccccc2)cc1OC	0	0	0	0	-	0	-
N#C/C(=C(/O)c1cccs1)c1nc2ccccc2[nH]1	0	0	0	16	77	0	0
C=C(C)c1cccc(C(C)(C)NC(=O)Nc2ccc(OC)nc2)c1	0	0	0	46	0	0	18
CCOc1ncccc1C(=O)Nc1ccc2c(c1)OCCCO2	0	0	0	0	-	0	-
COC(=O)N/N=C\c1cc2c(cc1Br)OCO2	0	0	0	18	0	0	0
Cn1ccc2c(N3CCCCCC3)cc3c(c21)C1CCC3O1 (centres undefined)	0	0	0	0	-	0	-
CN(Cc1ccc(Cl)c(Cl)c1)C(c1cc2ccccc2o1)c1nnnn1C(C)(C)C (centres undefined)	0	0	0	0	-	0	-
CC(=O)Nc1ccc2nc3c(=O)n(C)c(=O)n(C)c3nc2c1	0	0	0	68	0	0	64
CC(=O)O[C@@H]1[C@H](OC(=O)CC(C)C)c2c(ccc3ccc(=O)oc23)OC1(C)C	0	0	0	113	0	0	0
COc1ccc(-c2nc3c(C)cc(Br)cn3c2Cc2ccc(C)cc2)cc1OC	0	0	0	28	-	0	0
O=C(Nc1ccn(CCCNCc2cccc3ccccc23)c(=O)n1)OCc1ccccc1	0	0	0	13	-	0	0
CCC(C)(C)n1nnnc1C(C(C)C)N(Cc1ccco1)Cc1cc2cc3c(cc2[nH]c1=O)OCO3 (centres undefined)	0	0	0	36	0	0	52
Cc1ccc(NC(=O)CC2S/C(=N/c3nccs3)N(C)C2=O)c(C)c1 (centres undefined)	0	0	0	0	0	0	-
COc1cccc2c1C(=O)c1c(O)c3c(c(O)c1C2=O)CC(O)(C(C)=O)CC3OC1CC(O)C(O)C(C)O1 (centres undefined)	0	0	0	+	-	0	+
Cc1ccc(S(=O)(=O)N2CCOCC2)cc1C(=O)OCC(=O)NCCc1ccc(F)cc1	0	0	0	0	0	0	-
N#CC(C#N)=C1C=CC=CN1/C(=C\c1ccccc1)C(=O)c1cccs1	0	0	0	25	0	0	0
COc1cc(C(=O)OCC(=O)N2c3ccccc3NC(=O)C2(C)C)ccc1OCC(C)C	0	0	0	21.0	0	0	0
O=C(CCl)c1cc2c3c(c1)CC(=O)N3CCC2	0	0	0	0	0	0	-
COc1ccc(OC)c(NC(=O)CSc2nncc3ccc(OC)c(OC)c23)c1	0	0	0	50	0	0	0
CCOC(=O)C1=CCN(S(=O)(=O)c2ccc(F)cc2)C1c1ccc(Cl)c(Cl)c1 (centres undefined)	-	0	0	-	-	0	-
